Results published in publication PMC7482441 (Pharmacological Research, 2020).

Key:
[1] = test system: ambulant boys with DMD; test: Phase Ib safety assessments; format: in vivo, human
Summary of the method: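 Open-label study in boys aged 6–14 with genetically confirmed DMD, walking ≥75 m and on stable corticosteroids ≥6 months. Dosing was oral, 50–300 mg TID for 4 weeks, in 4 ascending cohorts. Assessments at screening, weeks 1, 2 and 4, and 1–2 weeks post-treatment: physical exam, AEs, supine/standing blood pressure and heart rate, respiratory rate. Also 12-lead ECG with QT, read locally and centrally, plus blood/urine haematology and biochemistry.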

[2] = test system: KLK6; test: Circulating biomarker, baseline vs 4-week treatment; format: in vivo, human; conditions: 20 DMD patients, OLink, p-value 0.0004, FDR 0.20
[3] = test system: healthy male subjects; conditions: earlier Merck KGaA phase I studies; cited from earlier work
[4] = test system: MB (Myoglobin); test: Circulating biomarker, baseline vs 4-week treatment; format: in vivo, human; conditions: 20 DMD patients, OLink, p-value 0.0036, FDR 0.79
[5] = test system: Golden Retriever muscular dystrophy (GRMD) dogs; conditions: treatment in a preventing setting; cited from earlier work
[6] = test system: animal models; conditions: cited from earlier work
[7] = test system: CK T (Creatine Kinase total); test: Circulating biomarker, baseline vs 4-week treatment; format: in vivo, human; conditions: 20 DMD patients, Electrophoresis, p-value 0.0007, FDR 0.24
[8] = Cohort 1 N = 5, 150 to 225 mg daily oral, 4 weeks
[9] = Cohort 2 N = 5, 300 to 450 mg daily oral, 4 weeks
[10] = Cohort 3 N = 5, 450 to 600 mg daily oral, 4 weeks
[11] = Cohort 4 N = 5, 600 to 900 mg daily oral, 4 weeks

[H]/N=C(\N)NC(=O)c1cc(S(C)(=O)=O)c(S(C)(=O)=O)cc1C [Rimeporide]
12-lead ECGs ([1]; 4-week treatment): no clinically important changes
Abdominal pain upper: patients (events) ([1]; All patients N = 20, 4 weeks): 2 (3 events)
Chills: patients (events) ([1]; All patients N = 20, 4 weeks): 1 (2 events)
Cough: patients (events) ([1]; All patients N = 20, 4 weeks): 3 (3 events)
Dizziness: patients (events) ([1]; All patients N = 20, 4 weeks): 1 (1 event)
Ear and labyrinth disorders: patients (events) ([1]; All patients N = 20, 4 weeks): 1 (1 event)
Fall: patients (events) ([1]; All patients N = 20, 4 weeks): 1 (1 event)
Flushing: patients (events) ([1]; All patients N = 20, 4 weeks): 2 (3 events)
Gastrointestinal disorders: patients (events) ([1]; All patients N = 20, 4 weeks): 6 (10 events)
General disorders and administration site conditions: patients (events) ([1]; All patients N = 20, 4 weeks): 2 (3 events)
Infections and infestations: patients (events) ([1]; All patients N = 20, 4 weeks): 4 (4 events)
Injury, poisoning and procedural complications: patients (events) ([1]; All patients N = 20, 4 weeks): 1 (1 event)
Mouth ulceration: patients (events) ([1]; All patients N = 20, 4 weeks): 1 (1 event)
Nervous system disorders: patients (events) ([1]; All patients N = 20, 4 weeks): 7 (8 events)
Oropharyngeal pain: patients (events) ([1]; All patients N = 20, 4 weeks): 1 (1 event)
Presyncope: patients (events) ([1]; All patients N = 20, 4 weeks): 1 (1 event)
Pyrexia: patients (events) ([1]; All patients N = 20, 4 weeks): 1 (1 event)
Respiratory, thoracic and mediastinal disorders: patients (events) ([1]; All patients N = 20, 4 weeks): 4 (4 events)
Tympanic membrane perforation: patients (events) ([1]; All patients N = 20, 4 weeks): 1 (1 event)
Vascular disorders: patients (events) ([1]; All patients N = 20, 4 weeks): 2 (3 events)
Vomiting: patients (events) ([1]; All patients N = 20, 4 weeks): 2 (2 events)
Abdominal pain upper: patients (events) [1, 8]: 0
Any treatment-emergent adverse event: patients (events) [1, 8]: 2 (6 events)
Chills: patients (events) [1, 8]: 1 (2 events)
Cough: patients (events) [1, 8]: 0
Diarrhoea: patients (events) [1, 8]: 0
Dizziness: patients (events) [1, 8]: 0
Ear and labyrinth disorders: patients (events) [1, 8]: 0
Fall: patients (events) [1, 8]: 1 (1 event)
Flushing: patients (events) [1, 8]: 0
Gastrointestinal disorders: patients (events) [1, 8]: 0
General disorders and administration site conditions: patients (events) [1, 8]: 1 (2 events)
Headache: patients (events) [1, 8]: 1 (1 event)
Infections and infestations: patients (events) [1, 8]: 0
Injury, poisoning and procedural complications: patients (events) [1, 8]: 1 (1 event)
Mouth ulceration: patients (events) [1, 8]: 0
Nasopharyngitis: patients (events) [1, 8]: 0
Nervous system disorders: patients (events) [1, 8]: 1 (1 event)
Oropharyngeal pain: patients (events) [1, 8]: 0
Presyncope: patients (events) [1, 8]: 0
Pyrexia: patients (events) [1, 8]: 0
Respiratory, thoracic and mediastinal disorders: patients (events) [1, 8]: 0
Tympanic membrane perforation: patients (events) [1, 8]: 0
Vascular disorders: patients (events) [1, 8]: 0
Vomiting: patients (events) [1, 8]: 0
Abdominal pain upper: patients (events) [1, 9]: 0
Any treatment-emergent adverse event: patients (events) [1, 9]: 1 (3 events)
Chills: patients (events) [1, 9]: 0
Cough: patients (events) [1, 9]: 1 (1 event)
Diarrhoea: patients (events) [1, 9]: 0
Dizziness: patients (events) [1, 9]: 0
Ear and labyrinth disorders: patients (events) [1, 9]: 0
Fall: patients (events) [1, 9]: 0
Flushing: patients (events) [1, 9]: 0
Gastrointestinal disorders: patients (events) [1, 9]: 1 (1 event)
General disorders and administration site conditions: patients (events) [1, 9]: 0
Headache: patients (events) [1, 9]: 0
Infections and infestations: patients (events) [1, 9]: 1 (1 event)
Injury, poisoning and procedural complications: patients (events) [1, 9]: 0
Mouth ulceration: patients (events) [1, 9]: 1 (1 event)
Nasopharyngitis: patients (events) [1, 9]: 1 (1 event)
Nervous system disorders: patients (events) [1, 9]: 0
Oropharyngeal pain: patients (events) [1, 9]: 0
Presyncope: patients (events) [1, 9]: 0
Pyrexia: patients (events) [1, 9]: 0
Respiratory, thoracic and mediastinal disorders: patients (events) [1, 9]: 1 (1 event)
Tympanic membrane perforation: patients (events) [1, 9]: 0
Vascular disorders: patients (events) [1, 9]: 0
Vomiting: patients (events) [1, 9]: 0
Abdominal pain upper: patients (events) [1, 10]: 1 (2 events)
Any treatment-emergent adverse event: patients (events) [1, 10]: 5 (15 events)
Chills: patients (events) [1, 10]: 0
Cough: patients (events) [1, 10]: 1 (1 event)
Diarrhoea: patients (events) [1, 10]: 3 (4 events)
Dizziness: patients (events) [1, 10]: 1 (1 event)
Ear and labyrinth disorders: patients (events) [1, 10]: 0
Fall: patients (events) [1, 10]: 0
Flushing: patients (events) [1, 10]: 1 (1 event)
Gastrointestinal disorders: patients (events) [1, 10]: 4 (8 events)
General disorders and administration site conditions: patients (events) [1, 10]: 0
Headache: patients (events) [1, 10]: 2 (2 events)
Infections and infestations: patients (events) [1, 10]: 2 (2 events)
Injury, poisoning and procedural complications: patients (events) [1, 10]: 0
Mouth ulceration: patients (events) [1, 10]: 0
Nasopharyngitis: patients (events) [1, 10]: 2 (2 events)
Nervous system disorders: patients (events) [1, 10]: 3 (3 events)
Oropharyngeal pain: patients (events) [1, 10]: 0
Presyncope: patients (events) [1, 10]: 0
Pyrexia: patients (events) [1, 10]: 0
Respiratory, thoracic and mediastinal disorders: patients (events) [1, 10]: 1 (1 event)
Tympanic membrane perforation: patients (events) [1, 10]: 0
Vascular disorders: patients (events) [1, 10]: 1 (1 event)
Vomiting: patients (events) [1, 10]: 2 (2 events)
Abdominal pain upper: patients (events) [1, 11]: 1 (1 event)
Any treatment-emergent adverse event: patients (events) [1, 11]: 4 (13 events)
Chills: patients (events) [1, 11]: 0
Cough: patients (events) [1, 11]: 1 (1 event)
Diarrhoea: patients (events) [1, 11]: 0
Dizziness: patients (events) [1, 11]: 0
Ear and labyrinth disorders: patients (events) [1, 11]: 1 (1 event)
Flushing: patients (events) [1, 11]: 1 (2 events)
Gastrointestinal disorders: patients (events) [1, 11]: 1 (1 event)
General disorders and administration site conditions: patients (events) [1, 11]: 1 (1 event)
Headache: patients (events) [1, 11]: 2 (3 events)
Infections and infestations: patients (events) [1, 11]: 1 (1 event)
Mouth ulceration: patients (events) [1, 11]: 0
Nasopharyngitis: patients (events) [1, 11]: 1 (1 event)
Nervous system disorders: patients (events) [1, 11]: 3 (4 events)
Oropharyngeal pain: patients (events) [1, 11]: 1 (1 event)
Presyncope: patients (events) [1, 11]: 1 (1 event)
Pyrexia: patients (events) [1, 11]: 1 (1 event)
Respiratory, thoracic and mediastinal disorders: patients (events) [1, 11]: 2 (2 events)
Tympanic membrane perforation: patients (events) [1, 11]: 1 (1 event)
Vascular disorders: patients (events) [1, 11]: 1 (2 events)
Vomiting: patients (events) [1, 11]: 0
gastrin levels ([1]; after a four-week treatment): No modifications of gastrin levels
TEAEs of mild intensity ([1]; all cohorts): Thirty-five
TEAEs reported as severe ([1]; all cohorts): 2
SAE related to study medication ([1]; all doses, 4 weeks, 20 DMD boys): No SAE related to study medication was reported
blood pressure and heart rate ([1]; standing and supine, 4-week treatment): devoid of any blood pressure or heart rate lowering effects
treatment emergent adverse events (TEAEs), total events ([1]; twelve patients of 20): 37
KLK6: Term (TRT, linear mixed effect model, Day 28 vs Day 0) [2]: −0.2612
maximum tolerated dose [3]: could not be defined
MB: Term (TRT, linear mixed effect model, Day 28 vs Day 0) [4]: −0.6763
cardioprotection [5]: confirmed the cardioprotective role
exposure/concentration range with an efficacious response [6]: 500 to 2500 ng/mL
CK T: Term (TRT, linear mixed effect model, Day 28 vs Day 0) [7]: −0.3851
